Calls of active or inactive are those of the source. The calls are words filed in the database; no cut-off is given here.
Tests used:
[1] = Inhibition of nucleoprotein trimerization in recombinant Influenza A virus A/WSN/1933 (H1N1) infected in MDCK cells assessed as reduction in reduction in E339(carboxyl group)-R416(guanidino group) interaction by measuring virus-induced cytopathic effect after 48 hrs by CellTiter 96 AQueous non-radioactive cell proliferation assay; format: cell-based
Method in brief: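 CPE protection assay. Virus at 100 TCID₅₀ is mixed 1:1 with compound at varied concentrations and added to MDCK cells (1 × 10⁵ cells/mL). After 48 h at 37 °C/5% CO₂, CPE is read with CellTiter 96 AQueous reagent. EC₅₀, the concentration giving 50% protection from CPE, is obtained by fitting percent CPE against concentration.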

[2] = Cytotoxicity against dog MDCK cells after 48 hrs by CellTiter 96 AQueous non-radioactive cell proliferation assay; format: cell-based, Canis lupus familiaris
Method in brief: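 MDCK cells, grown in DMEM with 10% FBS and penicillin−streptomycin at 37 °C/5% CO₂, seeded at 1 × 10⁵ cells/mL and exposed to varied compound concentrations without virus. Incubated 48 h at 37 °C under 5% CO₂, then read with CellTiter 96 AQueous (MTS) reagent. CC₅₀ is the 50% cytotoxic concentration from the curve fit.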

[3] = test system: Influenza A virus; assay: Antiviral activity against Influenza A virus A/WSN/1933 (H1N1) infected in BALB/c mouse assessed as animal survival rate at 20 mg/kg/day, ip administered for 5 days and measured after 14 days relative to control; format: functional
Method in brief: (§1)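 Female BALB/c mice (18−20 g), quarantined 48−72 h, anesthetized i.p. (zoletil or ketamine/xylazine). Drug in PBS with 40% PEG 400 given i.p. twice daily for 5 days. Intranasal virus challenge (25 μL, 2X mouse LD₅₀) 4 h after first dose. Vehicle-only controls on the same schedule; 10 mice/group. Survival and body weight recorded daily for 14 days.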

[4] = Aqueous solubility of compound; format: physicochemical; conditions: buffer
[5] = test system: Influenza A virus; assay: Antiviral activity against Influenza A virus A/WSN/1933 (H1N1) infected in BALB/c mouse assessed as increase in animal body weight at 20 mg/kg/day, ip administered for 5 days and measured after 10 days post infection; format: functional, organism-based; method in brief: as §1

SMILES	EC50 [1] [µM]	CC50 at 48 h [2] [µM]	Activity [3] [%]	solubility [4]	Activity [5]
O=C(NCCCN1CCOCC1)c1csc(Nc2cc(F)c(Cl)c(F)c2)n1	0.8	52	–	–	–
CC(C)OCCCNC(=O)c1csc(Nc2ccc(Cl)cc2)n1	1.2	> 100	–	–	–
CCOCCCNC(=O)c1csc(Nc2cc(Cl)c(Cl)c(Cl)c2)n1	0.4	> 100	–	–	–
CCOCCCNC(=O)c1csc(Nc2ccc(Cl)c(F)c2)n1	0.6	> 100	–	–	–
CCOCCCNC(=O)c1csc(Nc2ccc(Cl)c(Cl)c2)n1	0.2	> 100	–	–	–
CCOCCCNC(=O)c1csc(Nc2ccc(Cl)cc2)n1	1.3	> 100	–	–	–
CCOCCCNC(=O)c1csc(Nc2ccc(Cl)c(C)c2)n1	1	52	–	–	–
O=C(NCCCN1CCOCC1)c1csc(Nc2cc(Cl)c(Cl)c(Cl)c2)n1	1.5	41	–	–	–
Cc1cc(Nc2nc(C(=O)NCCCOC(C)C)cs2)cc(C)c1Cl	1.3	> 100	–	–	–
CCOCCCNC(=O)c1csc(Nc2cc(F)c(Cl)c(F)c2)n1.CS(=O)(=O)O.CS(=O)(=O)O	–	–	70	–	–
CCOCCCNC(=O)c1csc(Nc2cc(C)c(Cl)c(C)c2)n1	2.3	> 100	–	–	–
Cc1cc(Nc2nc(C(=O)NCCCN3CCOCC3)cs2)cc(C)c1Cl	3.1	45.7	–	–	–
Cc1cc(Nc2nc(C(=O)NCCCOC(C)C)cs2)ccc1Cl	1.2	> 100	–	–	–
O=C(NCCCN1CCOCC1)c1csc(Nc2ccc(Cl)c(F)c2)n1	3.2	45	–	–	–
CCOCCCNC(=O)c1csc(Nc2cc(F)c(Cl)c(F)c2)n1 [listing 1 of 2 here]	0.12	> 100	–	Insoluble	–
CC(C)OCCCNC(=O)c1csc(Nc2cc(F)c(Cl)c(F)c2)n1.O=S(=O)(O)O.O=S(=O)(O)O	–	–	30	–	–
CC(C)OCCCNC(=O)c1csc(Nc2ccc(Cl)c(F)c2)n1	0.5	> 100	–	–	–
CC(C)OCCCNC(=O)c1csc(Nc2cc(Cl)c(Cl)c(Cl)c2)n1	0.6	> 100	–	–	–
CC(C)OCCCNC(=O)c1csc(Nc2cc(F)c(Cl)c(F)c2)n1 [listing 1 of 2 here]	–	–	–	–	Active
CCOCCCNC(=O)c1csc(Nc2cc(F)c(Cl)c(F)c2)n1 [listing 2 of 2 here]	–	–	–	–	Active
Cc1cc(Nc2nc(C(=O)NCCCN3CCOCC3)cs2)ccc1Cl	3.7	47	–	–	–
CC(C)OCCCNC(=O)c1csc(Nc2ccc(Cl)c(Cl)c2)n1	0.7	100	–	–	–
CC(C)OCCCNC(=O)c1csc(Nc2cc(F)c(Cl)c(F)c2)n1 [listing 2 of 2 here]	0.11	> 100	–	Insoluble	–
O=C(NCCCN1CCOCC1)c1csc(Nc2ccc(Cl)c(Cl)c2)n1	2.7	35.6	–	–	–
O=C(NCCCN1CCOCC1)c1csc(Nc2ccc(Cl)cc2)n1	3.1	> 100	–	–	–

Reference: ChEMBL document CHEMBL4321860, “Disrupting the Conserved Salt Bridge in the Trimerization of Influenza A Nucleoprotein” (J Med Chem, 2020)
